According to publication PMC5599994 (Clinical Pharmacology in Drug Development, 2017):
“And” between values parts separate entries of the source, which are not always exact repeats. Equal entries are not always repeated.

How the values were obtained:
[1] = format: in vivo, human; settings: plasma; midazolam 7.5 mg oral single dose alone, day 1
[2] = test system: CYP3A4; assay: Clinical drug-drug interaction: ratio; format: in vivo, human; settings: (midazolam + tenapanor)/midazolam; tenapanor 15 mg twice daily; healthy volunteers
[3] = test system: CYP2B6 mRNA; assay: CYP mRNA induction in HepaRG cell cultures; format: in vitro ADME, human; settings: 24 hours; for maximal increase in CYP2B6 mRNA levels relative to vehicle control: positive controls
[4] = Safety and tolerability; format: in vivo, human
[5] = biological target: CYP2C9 (Homo sapiens, UniProt P11712); assay: Reversible CYP inhibition in human liver microsomes, diclofenac marker; format: in vitro ADME
Outline: (§1)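 A cocktail at or below KM was incubated 5 min at 37°C with NADPH in 150-donor pooled human liver microsomes: phenacetin 30 μM (CYP1A2), diclofenac 10 μM (CYP2C9), (S)-mephenytoin 35 μM (CYP2C19), bufuralol 5 μM (CYP2D6), midazolam 3 μM (CYP3A4/5). Test compound was run at 0.1–30 μM (six levels), in triplicate. TCA quench, then LC-MS/MS (MRM) of metabolites. IC50 was fitted from % of DMSO-control activity versus log concentration; inhibition only at top concentration was reported as >30 μM.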

[6] = patients with CKD stage 5D on dialysis; in 387 of 390 serum samples; cited from earlier work
[7] = biological target: T1, CYP2C8 (Homo sapiens, UniProt P10632); assay: Reversible CYP inhibition in human liver microsomes, amodiaquine marker; format: in vitro ADME
T1 sequence (P10632 1-490): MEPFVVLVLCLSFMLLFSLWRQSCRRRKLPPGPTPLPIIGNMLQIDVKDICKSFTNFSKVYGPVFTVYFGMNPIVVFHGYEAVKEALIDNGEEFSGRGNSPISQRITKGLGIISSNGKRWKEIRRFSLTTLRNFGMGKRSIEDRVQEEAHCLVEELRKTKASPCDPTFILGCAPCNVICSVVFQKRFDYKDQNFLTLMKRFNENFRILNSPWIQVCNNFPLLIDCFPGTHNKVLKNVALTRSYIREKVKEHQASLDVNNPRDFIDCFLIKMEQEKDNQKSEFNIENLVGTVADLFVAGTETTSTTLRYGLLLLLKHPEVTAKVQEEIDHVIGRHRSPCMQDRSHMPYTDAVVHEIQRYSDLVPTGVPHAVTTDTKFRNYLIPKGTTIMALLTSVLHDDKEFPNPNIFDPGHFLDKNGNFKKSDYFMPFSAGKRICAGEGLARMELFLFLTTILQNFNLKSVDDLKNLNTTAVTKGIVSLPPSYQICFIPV
Outline: (§2)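 Pooled human liver microsomes (150 donors) with NADPH, 10 min at 37°C, using a substrate cocktail at or below KM: bupropion 80 μM (CYP2B6), amodiaquine 2 μM (CYP2C8), nifedipine 25 μM. Test compound was run at six levels, 0.1–30 μM, in triplicate. TCA quench, then metabolite by LC-MS/MS (MRM). IC50 came from a fit of % DMSO-control activity against log concentration; inhibition only at 30 μM was reported as >30 μM.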

[8] = biological target: CYP2D6 (Homo sapiens, UniProt P10635); assay: Reversible CYP inhibition in human liver microsomes, bufuralol marker; format: in vitro ADME
Outline: as §1

[9] = test system: HepaRG cells; assay: Cytotoxicity in the HepaRG induction experiments; format: cell-based, human
[10] = test system: CYP3A4/5; format: in vitro ADME; settings: human, human liver microsomes, probe midazolam 3 μM (1-OH-midazolam formation)
Outline: as §1

[11] = biological target: T2, CYP2B6 (Homo sapiens, UniProt P20813); assay: Reversible CYP inhibition in human liver microsomes, bupropion marker; format: in vitro ADME
T2 sequence (P20813 1-491): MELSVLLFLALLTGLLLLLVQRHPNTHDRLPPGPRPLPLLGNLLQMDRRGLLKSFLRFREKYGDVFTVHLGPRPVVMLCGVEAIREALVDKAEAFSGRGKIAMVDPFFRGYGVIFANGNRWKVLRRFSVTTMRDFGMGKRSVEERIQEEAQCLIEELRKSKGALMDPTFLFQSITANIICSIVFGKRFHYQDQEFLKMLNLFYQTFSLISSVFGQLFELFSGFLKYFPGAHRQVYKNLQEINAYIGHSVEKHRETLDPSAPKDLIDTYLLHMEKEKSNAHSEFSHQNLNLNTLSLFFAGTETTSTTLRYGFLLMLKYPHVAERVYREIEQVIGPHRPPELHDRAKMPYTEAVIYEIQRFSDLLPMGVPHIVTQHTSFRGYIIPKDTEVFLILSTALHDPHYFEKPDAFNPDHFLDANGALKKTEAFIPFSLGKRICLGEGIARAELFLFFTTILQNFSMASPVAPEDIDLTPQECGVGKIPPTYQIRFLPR
Outline: as §2

[12] = test system: CYP1A2 mRNA; assay: CYP mRNA induction in HepaRG cell cultures; format: in vitro ADME, human; settings: 24 hours
[13] = test system: CYP3A4 mRNA; settings: HepaRG, 24 hours
[14] = biological target: T3, CYP1A2 (Homo sapiens, UniProt P05177); assay: Reversible CYP inhibition in human liver microsomes, phenacetin marker; format: in vitro ADME; settings: probe phenacetin 30 μM (paracetamol formation)
T3 sequence (P05177 1-516): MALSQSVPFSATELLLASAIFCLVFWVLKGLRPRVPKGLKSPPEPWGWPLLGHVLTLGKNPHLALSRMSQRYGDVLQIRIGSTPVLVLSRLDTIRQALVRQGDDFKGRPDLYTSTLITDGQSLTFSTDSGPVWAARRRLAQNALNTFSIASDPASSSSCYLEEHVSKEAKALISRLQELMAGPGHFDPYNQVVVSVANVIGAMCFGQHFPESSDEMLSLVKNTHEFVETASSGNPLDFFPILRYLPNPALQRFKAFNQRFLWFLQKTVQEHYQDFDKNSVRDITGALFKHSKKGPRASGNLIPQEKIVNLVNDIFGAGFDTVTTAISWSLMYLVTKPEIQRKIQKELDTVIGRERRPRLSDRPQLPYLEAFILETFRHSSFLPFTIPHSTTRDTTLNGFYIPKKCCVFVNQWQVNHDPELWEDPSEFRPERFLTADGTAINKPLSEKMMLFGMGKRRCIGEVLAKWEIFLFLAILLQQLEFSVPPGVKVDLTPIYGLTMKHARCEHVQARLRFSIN
Outline: as §1

[15] = biological target: CYP2C19 (Homo sapiens, UniProt P33261); assay: Reversible CYP inhibition in human liver microsomes; format: in vitro ADME
Outline: as §1

[16] = tenapanor 15 mg twice daily alone
[17] = concentrations of up to 20 μM, all experiments

Chain of CYP2C19 (P33261 whole entry): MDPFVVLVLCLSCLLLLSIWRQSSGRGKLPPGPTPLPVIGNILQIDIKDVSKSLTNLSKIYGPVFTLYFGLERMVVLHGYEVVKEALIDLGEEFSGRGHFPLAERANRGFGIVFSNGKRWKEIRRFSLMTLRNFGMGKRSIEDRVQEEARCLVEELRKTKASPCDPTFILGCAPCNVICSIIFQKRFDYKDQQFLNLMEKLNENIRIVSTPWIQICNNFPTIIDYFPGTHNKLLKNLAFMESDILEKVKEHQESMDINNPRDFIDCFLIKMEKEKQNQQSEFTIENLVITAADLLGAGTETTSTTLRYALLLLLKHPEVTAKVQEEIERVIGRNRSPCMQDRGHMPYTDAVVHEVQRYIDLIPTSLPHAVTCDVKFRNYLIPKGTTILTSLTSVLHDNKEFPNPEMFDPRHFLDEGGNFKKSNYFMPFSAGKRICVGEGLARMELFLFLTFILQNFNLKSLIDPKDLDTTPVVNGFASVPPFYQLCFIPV
Chain of CYP2D6 (P10635 whole entry): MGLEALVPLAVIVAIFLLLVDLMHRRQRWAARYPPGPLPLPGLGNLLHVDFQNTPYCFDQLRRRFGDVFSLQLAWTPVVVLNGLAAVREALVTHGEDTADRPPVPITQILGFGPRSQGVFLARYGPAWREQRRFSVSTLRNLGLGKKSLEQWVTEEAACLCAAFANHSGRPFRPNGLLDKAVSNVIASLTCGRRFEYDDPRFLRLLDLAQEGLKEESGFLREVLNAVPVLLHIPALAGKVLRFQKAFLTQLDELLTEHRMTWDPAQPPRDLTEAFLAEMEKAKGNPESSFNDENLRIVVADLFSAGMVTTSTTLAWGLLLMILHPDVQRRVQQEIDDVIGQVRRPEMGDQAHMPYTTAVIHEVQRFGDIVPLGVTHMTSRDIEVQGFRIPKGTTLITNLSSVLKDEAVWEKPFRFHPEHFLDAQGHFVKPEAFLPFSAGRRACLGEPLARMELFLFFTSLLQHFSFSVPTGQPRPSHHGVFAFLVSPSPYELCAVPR
Chain of CYP2C9 (P11712 whole entry): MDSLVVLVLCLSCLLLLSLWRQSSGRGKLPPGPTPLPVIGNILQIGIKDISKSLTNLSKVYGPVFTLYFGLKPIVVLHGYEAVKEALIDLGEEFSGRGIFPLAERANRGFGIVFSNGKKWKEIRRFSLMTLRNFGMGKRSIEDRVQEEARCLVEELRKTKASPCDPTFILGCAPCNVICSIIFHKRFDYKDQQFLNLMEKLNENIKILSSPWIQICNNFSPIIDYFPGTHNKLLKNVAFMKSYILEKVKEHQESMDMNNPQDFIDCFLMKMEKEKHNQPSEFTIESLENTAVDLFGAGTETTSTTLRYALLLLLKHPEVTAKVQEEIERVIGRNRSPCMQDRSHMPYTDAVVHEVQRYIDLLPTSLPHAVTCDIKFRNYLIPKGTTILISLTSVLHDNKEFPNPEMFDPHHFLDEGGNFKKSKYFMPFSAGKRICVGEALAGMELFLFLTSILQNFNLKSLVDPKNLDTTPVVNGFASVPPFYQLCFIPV

## OCc1ncc2n1-c1ccc(Cl)cc1C(c1ccccc1F)=NC2 [1‐OH‐midazolam]
[1]
  AUC0-t, arithmetic mean (SD): 52.1 (29.7) ng·h/mL
  AUC0-t, geometric mean (GCV%): 47.2 (43.1) ng·h/mL
  AUC, arithmetic mean (SD): 54.1 (31.6) ng·h/mL
  AUC, geometric mean (GCV%): 48.8 (43.6) ng·h/mL
  Cmax, arithmetic mean (SD): 26.6 (12.0) ng/mL
  Cmax, geometric mean (GCV%): 24.1 (47.8) ng/mL
  t1/2, arithmetic mean (SD): 5.14 (2.22) h
  t1/2, geometric mean (GCV%): 4.64 (50.0) h
  tmax, median (range): 0.50 (0.25‐0.55) h
[2]
  AUC0-t ratio (90%CI), geometric least-squares means: 110 (104‐116) %
  AUC ratio (90%CI), geometric least-squares means: 110 (103‐116) %
  Cmax ratio (90%CI), geometric least-squares means: 103 (87.2‐122) %

## Cc1ncc2n1-c1ccc(Cl)cc1C(c1ccccc1F)=NC2O (centres unmarked) [4‐OH‐midazolam]
[1]
  AUC0-t, arithmetic mean (SD): 5.65 (1.50) ng·h/mL
  AUC0-t, geometric mean (GCV%): 5.47 (26.9) ng·h/mL
  AUC, arithmetic mean (SD): 6.14 (1.56) ng·h/mL
  AUC, geometric mean (GCV%): 5.96 (25.3) ng·h/mL
  Cmax, arithmetic mean (SD): 2.11 (0.757) ng/mL
  Cmax, geometric mean (GCV%): 1.99 (37.6) ng/mL
  t1/2, arithmetic mean (SD): 2.48 (0.820) h
  t1/2, geometric mean (GCV%): 2.37 (30.2) h
  tmax, median (range): 0.50 (0.25‐1.02) h
[2]
  AUC0-t ratio (90%CI), geometric least-squares means: 106 (99.1‐113) %
  AUC ratio (90%CI), geometric least-squares means: 105 (98.7‐111) %
  Cmax ratio (90%CI), geometric least-squares means: 105 (90.5‐122) %

## Clc1ccc(-c2nc3sccn3c2C=NOCc2ccc(Cl)c(Cl)c2)cc1 [CITCO, 6‐[4‐chlorophenyl]imidazo[2,1‐b][1,3]thiazole‐5‐carbaldehyde O‐[3,4‐dichlorobenzyl]oxime]
[3]
  maximal increase in CYP2B6 mRNA levels relative to vehicle control: 13.2 fold

## Cc1ncc2n1-c1ccc(Cl)cc1C(c1ccccc1F)=NC2 [Midazolam, midazolam, reference compound]
[1]
  tmax, median (range): 0.50 (0.25‐0.55) h
[4]; healthy volunteers
  somnolence: 27/28
  volunteers reporting at least 1 AE: 27/28
[2]
  AUC0-t ratio (90%CI), geometric least-squares means: 106 (100‐113) %
  AUC ratio (90%CI), geometric least-squares means: 107% and 107 (101‐113) %
  Cmax ratio (90%CI), geometric least-squares means: 104% and 104 (89.6‐122) %

## CN1Cc2c(Cl)cc(Cl)cc2[C@H](c2cccc(S(=O)(=O)NCCOCCOCCNC(=O)NCCCCNC(=O)NCCOCCOCCNS(=O)(=O)c3cccc([C@@H]4CN(C)Cc5c(Cl)cc(Cl)cc54)c3)c2)C1 [Tenapanor]
[5]
  IC50: 14.2 ± 3.2 µM
[4]; healthy volunteers
  volunteers reporting at least 1 AE: 9/27
[4]; [16]
  abdominal pain: 1 n
  abnormal gastrointestinal sounds: 2 n
  defecation urgency: 1 n
  dizziness: 2 n
  hypertrophy of tongue papillae: 1 n
[4]; tenapanor 15 mg twice daily alone, of the 9 volunteers who reported AEs
  gastrointestinal disorders: 5 volunteers
[6]
  serum tenapanor: below the limit of quantification
[7]
  IC50: 10.4 ± 3 µM
[8]
  IC50: 3.26 ± 0.54 µM
[9]; 20 μM
  cytotoxicity to HepaRG cells: not
[9]; 50 μM
  cytotoxicity to HepaRG cells: cytotoxic
[10]
  IC50 at 5 min: 0.402 ± 0.032 µM
[3]; [17]
  induction of CYP2B6 mRNA expression: did not induce
[11]
  IC50: 15.4 ± 7.5 µM
[12]; [17]
  induction of CYP1A2 mRNA expression: did not induce
[13]; 1 of 4 experiments
  CYP3A4 mRNA induction as % of the positive control response: 16.8%
  induction of CYP3A4 mRNA expression: up to 5.85 fold
[13]; 3 of 4 experiments
  influence on CYP3A4 mRNA levels: not observed to influence
[14]
  IC50 at 5 min: > 30 µM
[15]
  IC50: > 30 µM
[15]; human liver microsomes, S-mephenytoin 35 μM to 4-OH-mephenytoin
  Tenapanor IC50 (n = 3): No IC50 could be determined

## COc1ccc2[nH]c([S+]([O-])Cc3ncc(C)c(OC)c3C)nc2c1 (centres unmarked) [omeprazole, reference compound]
[12]; positive control
  maximal increase in CYP1A2 mRNA levels relative to vehicle control: 32.0 fold

## CCC1(c2ccccc2)C(=O)NC(=O)NC1=O [phenobarbital]
[3]
  maximal increase in CYP2B6 mRNA levels relative to vehicle control: 17.0 fold
